According to the M2OR odorant receptor database:

How the values were obtained:
Conditions in all cases: stereoisomer not certain
UniProt Q924H8 = molecular target: T1, UniProt Q924H8
T1 sequence (whole entry): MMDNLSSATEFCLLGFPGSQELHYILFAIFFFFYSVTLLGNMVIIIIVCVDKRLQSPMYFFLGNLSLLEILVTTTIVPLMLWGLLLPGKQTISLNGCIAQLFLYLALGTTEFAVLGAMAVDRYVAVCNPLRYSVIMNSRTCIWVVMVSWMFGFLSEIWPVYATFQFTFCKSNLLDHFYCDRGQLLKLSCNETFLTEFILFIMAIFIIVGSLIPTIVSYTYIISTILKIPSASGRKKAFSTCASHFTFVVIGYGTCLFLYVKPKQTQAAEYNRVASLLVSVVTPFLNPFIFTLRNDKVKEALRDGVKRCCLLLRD
Procedure, shortened: (§1)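 Each receptor–molecule pair is labelled responsive or non-responsive (inactive) according to whether the original authors judged the measured signal statistically different from baseline. The data were taken from the main text and supplementary material of published papers and checked for typos and inconsistencies. Assay methods differed by source, with transient luciferase assays in mammalian cell lines being common.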

UniProt Q9EPN9 = molecular target: T2, UniProt Q9EPN9
T2 sequence (whole entry): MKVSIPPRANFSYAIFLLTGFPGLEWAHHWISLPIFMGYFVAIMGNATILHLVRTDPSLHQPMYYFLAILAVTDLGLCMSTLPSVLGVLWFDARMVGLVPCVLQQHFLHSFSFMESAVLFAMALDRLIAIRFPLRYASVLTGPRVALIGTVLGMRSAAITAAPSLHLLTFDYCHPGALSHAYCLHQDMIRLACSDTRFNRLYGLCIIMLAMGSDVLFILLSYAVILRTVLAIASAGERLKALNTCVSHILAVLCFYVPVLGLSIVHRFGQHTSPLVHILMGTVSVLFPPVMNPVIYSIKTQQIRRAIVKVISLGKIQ
Procedure, shortened: as §1

UniProt Q9R0K2 = molecular target: UniProt Q9R0K2
UniProt Q9R0K2, sequence (Q9R0K2 as listed by the source): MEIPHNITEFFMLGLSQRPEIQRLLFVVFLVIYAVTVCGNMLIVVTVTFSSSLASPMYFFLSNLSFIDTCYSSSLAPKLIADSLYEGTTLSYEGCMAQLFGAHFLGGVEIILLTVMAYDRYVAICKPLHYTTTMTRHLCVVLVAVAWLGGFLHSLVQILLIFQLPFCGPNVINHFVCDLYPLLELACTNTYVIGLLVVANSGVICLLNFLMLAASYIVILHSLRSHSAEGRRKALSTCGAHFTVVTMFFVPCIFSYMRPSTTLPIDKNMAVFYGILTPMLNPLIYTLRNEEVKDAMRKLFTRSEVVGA
Procedure, shortened: as §1

UniProt Q9WU86 = molecular target: T3, UniProt Q9WU86
T3 sequence (whole entry): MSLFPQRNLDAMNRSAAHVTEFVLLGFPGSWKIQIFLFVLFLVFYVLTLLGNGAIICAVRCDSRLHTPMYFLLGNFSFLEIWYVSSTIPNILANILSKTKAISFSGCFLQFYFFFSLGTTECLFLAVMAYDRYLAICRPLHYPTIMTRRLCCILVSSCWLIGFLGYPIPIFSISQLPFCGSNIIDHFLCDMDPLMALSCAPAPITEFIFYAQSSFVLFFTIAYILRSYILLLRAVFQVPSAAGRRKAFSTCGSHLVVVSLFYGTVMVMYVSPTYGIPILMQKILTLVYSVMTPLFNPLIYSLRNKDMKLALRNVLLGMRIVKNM
Procedure, shortened: as §1

UniProt Q99NH4 = molecular target: T4, UniProt Q99NH4
T4 sequence (whole entry): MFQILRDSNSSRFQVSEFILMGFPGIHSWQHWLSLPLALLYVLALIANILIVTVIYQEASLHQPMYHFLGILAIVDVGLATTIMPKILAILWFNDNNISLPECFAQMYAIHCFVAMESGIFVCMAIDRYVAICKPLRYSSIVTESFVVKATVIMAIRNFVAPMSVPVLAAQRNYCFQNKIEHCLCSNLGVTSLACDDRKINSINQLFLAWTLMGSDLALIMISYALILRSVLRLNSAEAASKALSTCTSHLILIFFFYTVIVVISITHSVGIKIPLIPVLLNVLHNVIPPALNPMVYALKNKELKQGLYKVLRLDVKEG
Procedure, shortened: as §1

UniProt Q9WU94 = molecular target: T5, UniProt Q9WU94
T5 sequence (whole entry): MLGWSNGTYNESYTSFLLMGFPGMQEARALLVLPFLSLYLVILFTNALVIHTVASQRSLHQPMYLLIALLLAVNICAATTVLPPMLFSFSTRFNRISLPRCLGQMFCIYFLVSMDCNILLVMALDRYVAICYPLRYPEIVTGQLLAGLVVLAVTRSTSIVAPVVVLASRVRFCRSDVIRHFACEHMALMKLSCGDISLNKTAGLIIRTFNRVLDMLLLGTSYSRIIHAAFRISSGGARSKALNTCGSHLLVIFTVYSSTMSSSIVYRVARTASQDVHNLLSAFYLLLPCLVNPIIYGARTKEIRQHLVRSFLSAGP
Procedure, shortened: as §1

UniProt Q924X8 = molecular target: T6, UniProt Q924X8
T6 sequence (whole entry): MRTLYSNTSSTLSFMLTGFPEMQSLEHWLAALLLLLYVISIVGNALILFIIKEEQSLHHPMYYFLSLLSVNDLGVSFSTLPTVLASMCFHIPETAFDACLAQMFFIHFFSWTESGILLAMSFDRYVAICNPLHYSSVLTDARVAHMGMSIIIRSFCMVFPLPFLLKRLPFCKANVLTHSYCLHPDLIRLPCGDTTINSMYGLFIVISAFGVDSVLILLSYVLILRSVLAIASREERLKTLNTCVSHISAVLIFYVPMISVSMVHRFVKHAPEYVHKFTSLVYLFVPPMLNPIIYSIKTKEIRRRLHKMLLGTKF
Procedure, shortened: as §1

UniProt Q9WVD7 = molecular target: T7, UniProt Q9WVD7
T7 sequence (whole entry): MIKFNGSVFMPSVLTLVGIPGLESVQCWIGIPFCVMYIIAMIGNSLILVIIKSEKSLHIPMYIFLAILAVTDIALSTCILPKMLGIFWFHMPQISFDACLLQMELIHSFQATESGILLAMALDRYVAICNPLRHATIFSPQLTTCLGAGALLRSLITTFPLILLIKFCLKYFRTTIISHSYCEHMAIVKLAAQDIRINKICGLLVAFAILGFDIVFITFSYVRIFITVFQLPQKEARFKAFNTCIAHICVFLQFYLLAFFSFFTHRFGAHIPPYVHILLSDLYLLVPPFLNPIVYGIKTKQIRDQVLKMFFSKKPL
Procedure, shortened: as §1

Measured: odorant receptor agonist call;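 note: active if original authors judged signal statistically different from baseline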

CCCCCCCC(C)=O
inactive: UniProt Q924H8 | UniProt Q9EPN9 | UniProt Q9R0K2 | UniProt Q9WU86

CCCCCCCCCC(=O)[O-].[H+]
not listed: UniProt Q924X8 | UniProt Q9WVD7
inactive: all other assays above

CC12CCC(CC1=O)C2(C)C (stereo unspecified)
inactive: UniProt Q924H8 | UniProt Q9EPN9 | UniProt Q9R0K2 | UniProt Q9WU86

CCCCC(C)=O
inactive: UniProt Q924H8 | UniProt Q9EPN9 | UniProt Q9R0K2 | UniProt Q9WU86

CCOC(=O)C(C)CC (stereo unspecified)
inactive: UniProt Q924H8

CCCCCCCCCO
active: UniProt Q9WVD7
not listed: UniProt Q99NH4
inactive: all other assays above

CCc1ccc(O)cc1
inactive: UniProt Q924H8

CCCCCCCCS
inactive: UniProt Q924H8 | UniProt Q9EPN9 | UniProt Q9R0K2 | UniProt Q9WU86

CCCC(=O)C(C)=O
inactive: UniProt Q924H8 | UniProt Q9EPN9 | UniProt Q9R0K2 | UniProt Q9WU86

Cc1ccc(C(C)C)cc1
inactive: UniProt Q924H8
